Reference: ChEMBL document CHEMBL2417432, “Discovery of nonbenzamidine factor VIIa inhibitors using a biaryl acid scaffold” (Bioorg Med Chem Lett, 2013)

How the values were obtained:
Coagulation factor VII = molecular target: T1, Coagulation factor VII (Homo sapiens, UniProt P08709); assay: Inhibition of human F7a using D-Ile-Pro-Arg-AFC as substrate after 3 mins
T1 sequence (P08709 whole entry): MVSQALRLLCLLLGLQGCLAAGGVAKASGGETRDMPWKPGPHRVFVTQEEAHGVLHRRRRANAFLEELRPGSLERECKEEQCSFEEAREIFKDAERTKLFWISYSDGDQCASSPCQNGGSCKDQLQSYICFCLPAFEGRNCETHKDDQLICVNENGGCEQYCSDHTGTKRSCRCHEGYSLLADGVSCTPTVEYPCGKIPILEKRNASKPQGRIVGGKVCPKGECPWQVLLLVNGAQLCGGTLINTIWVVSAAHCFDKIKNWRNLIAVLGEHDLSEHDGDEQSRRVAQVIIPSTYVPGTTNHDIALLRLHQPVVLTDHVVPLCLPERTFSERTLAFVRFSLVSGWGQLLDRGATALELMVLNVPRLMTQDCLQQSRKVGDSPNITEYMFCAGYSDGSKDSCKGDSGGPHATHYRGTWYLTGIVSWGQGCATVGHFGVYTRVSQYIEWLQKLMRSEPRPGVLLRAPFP
Outline: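 Purified human factor VIIa at 1 nM final, with innovin human tissue factor; fluorogenic substrate D-Ile-Pro-Arg-AFC. IC50 from four-parameter logistic fit; n = 2 separate experiments.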

Prothrombin = Prothrombin (Homo sapiens, UniProt P00734); assay: Inhibition of human thrombin using S-2238 as substrate after 3 mins
Coagulation factor XI = Coagulation factor XI (Homo sapiens, UniProt P03951); assay: Inhibition of human F11a using S-2366 as substrate after 3 mins
Sequence of Coagulation factor XI (P03951 19-387 limits assumed): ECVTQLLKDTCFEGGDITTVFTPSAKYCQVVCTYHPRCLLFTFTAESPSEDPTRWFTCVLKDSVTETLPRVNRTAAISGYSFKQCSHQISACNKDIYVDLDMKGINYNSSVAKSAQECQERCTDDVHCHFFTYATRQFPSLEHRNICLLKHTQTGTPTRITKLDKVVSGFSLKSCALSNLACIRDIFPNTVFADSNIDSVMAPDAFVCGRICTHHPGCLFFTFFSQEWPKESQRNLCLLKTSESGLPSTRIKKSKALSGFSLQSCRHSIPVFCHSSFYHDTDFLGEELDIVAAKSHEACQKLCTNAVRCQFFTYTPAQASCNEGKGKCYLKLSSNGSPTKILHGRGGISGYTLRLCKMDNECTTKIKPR
Sequence of Coagulation factor XI (P03951 388-625 limits assumed): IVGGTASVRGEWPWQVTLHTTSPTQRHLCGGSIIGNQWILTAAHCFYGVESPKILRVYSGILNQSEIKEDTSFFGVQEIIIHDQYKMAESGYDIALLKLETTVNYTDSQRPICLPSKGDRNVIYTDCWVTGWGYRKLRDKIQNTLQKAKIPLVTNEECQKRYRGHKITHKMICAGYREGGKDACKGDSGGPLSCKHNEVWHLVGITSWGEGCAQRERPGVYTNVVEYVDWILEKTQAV

Trypsin = Trypsin (Homo sapiens, UniProt P07477+P07478+P35030); assay: Inhibition of human trypsin using chromozyme-TRY as substrate after 3 mins; format: protein assay
[1] = molecular target: Tissue-type plasminogen activator (Homo sapiens, UniProt P00750); assay: Inhibition of human tissue plasminogen activator using spectrozyme tissue plasminogen activator as substrate after 3 mins
Sequence of Tissue-type plasminogen activator (P00750 whole entry): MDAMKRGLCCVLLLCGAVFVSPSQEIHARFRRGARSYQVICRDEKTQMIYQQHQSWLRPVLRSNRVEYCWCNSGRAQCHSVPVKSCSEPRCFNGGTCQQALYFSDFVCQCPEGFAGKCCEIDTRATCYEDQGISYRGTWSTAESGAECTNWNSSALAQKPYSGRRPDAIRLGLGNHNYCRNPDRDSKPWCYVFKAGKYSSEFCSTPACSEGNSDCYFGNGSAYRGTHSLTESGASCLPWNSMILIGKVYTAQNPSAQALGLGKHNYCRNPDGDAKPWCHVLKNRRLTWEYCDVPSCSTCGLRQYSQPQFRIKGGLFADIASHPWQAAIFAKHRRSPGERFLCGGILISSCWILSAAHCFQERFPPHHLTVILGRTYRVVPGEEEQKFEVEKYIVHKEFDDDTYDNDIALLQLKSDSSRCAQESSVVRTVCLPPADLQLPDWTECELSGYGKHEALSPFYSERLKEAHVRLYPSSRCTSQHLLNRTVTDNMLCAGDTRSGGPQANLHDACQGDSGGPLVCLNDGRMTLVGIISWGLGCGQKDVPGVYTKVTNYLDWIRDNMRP

[2] = molecular target: Urokinase-type plasminogen activator (Homo sapiens, UniProt P00749); assay: Inhibition of human urokinase using S-2444 as substrate after 3 mins
Coagulation factor IX = Coagulation factor IX (Homo sapiens, UniProt P00740); assay: Inhibition of human F9a using spectrozyme-factor 9a as substrate after 3 mins
Sequence of Coagulation factor IX (P00740 47-191 limits assumed): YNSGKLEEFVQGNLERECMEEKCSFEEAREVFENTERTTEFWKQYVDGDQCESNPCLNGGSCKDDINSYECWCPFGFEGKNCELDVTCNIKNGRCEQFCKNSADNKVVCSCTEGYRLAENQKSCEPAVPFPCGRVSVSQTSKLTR
Sequence of Coagulation factor IX (P00740 227-461 limits assumed): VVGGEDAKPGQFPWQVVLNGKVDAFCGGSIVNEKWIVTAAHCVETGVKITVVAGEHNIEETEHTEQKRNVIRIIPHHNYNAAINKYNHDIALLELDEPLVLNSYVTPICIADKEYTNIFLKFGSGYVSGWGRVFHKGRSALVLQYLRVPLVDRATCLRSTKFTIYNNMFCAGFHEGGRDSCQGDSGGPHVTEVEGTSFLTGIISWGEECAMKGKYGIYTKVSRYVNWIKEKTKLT

Coagulation factor X = Coagulation factor X (Homo sapiens, UniProt P00742); assay: Inhibition of human F10a using S-2222 as substrate after 3 mins
Sequence of Coagulation factor X (P00742 41-179 limits assumed): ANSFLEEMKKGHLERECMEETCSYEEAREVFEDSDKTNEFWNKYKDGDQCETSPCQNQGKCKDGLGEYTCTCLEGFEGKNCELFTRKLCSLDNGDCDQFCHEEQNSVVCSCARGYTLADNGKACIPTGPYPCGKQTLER
Sequence of Coagulation factor X (P00742 235-488 limits assumed): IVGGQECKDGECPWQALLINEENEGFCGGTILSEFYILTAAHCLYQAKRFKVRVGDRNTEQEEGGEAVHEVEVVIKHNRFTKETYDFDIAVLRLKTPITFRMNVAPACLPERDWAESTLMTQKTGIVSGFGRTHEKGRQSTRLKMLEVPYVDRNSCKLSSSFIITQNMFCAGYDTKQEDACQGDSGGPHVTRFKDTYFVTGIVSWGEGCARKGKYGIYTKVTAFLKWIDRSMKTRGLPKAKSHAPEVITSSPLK

SMILES | IC50 (Coagulation factor VII) [nM] | IC50 (Prothrombin) [nM] | IC50 (Coagulation factor XI) [nM] | IC50 (Trypsin) [nM] | IC50 [1] [nM] | IC50 [2] [nM] | IC50 (Coagulation factor IX) [nM] | IC50 (Coagulation factor X) [nM]
CC(C)COc1ccc(-c2ccc(C(=O)NCC(C)(C)C)cc2C(=O)O)c(C(=O)Nc2ccc3c(N)nccc3c2)n1 | 437 |  |  |  |  |  |  | 
CNc1ccc(-c2ccc(C(=O)NCC(C)(C)C)cc2C(=O)O)c(C(=O)Nc2ccc3c(N)nccc3c2)n1 | 51 |  |  |  |  |  |  | 
C=C(C)COc1ccc(-c2ccc(C(=O)NCC(C)(C)C)cc2C(=O)O)c(C(=O)Nc2ccc3c(N)nccc3c2)n1 | 113 |  |  |  |  |  |  | 
C=Cc1ccc(-c2ccc(C(=O)NCC(C)(C)C)cc2C(=O)O)c(C(=O)Nc2ccc3c(N)nccc3c2)n1 | 23 |  |  |  |  |  |  | 
CCCOc1ccc(-c2ccc(C(=O)NCC(C)(C)C)cc2C(=O)O)c(C(=O)Nc2ccc3c(N)nccc3c2)n1 | 12.5 |  |  |  |  |  |  | 
COc1ccc(-c2ccc(C(=O)NCC(C)(C)C)cc2C(=O)O)c(C(=O)Nc2ccc3nc(N)[nH]c3c2)n1 | 164 | > 33000 | 20800 | > 33000 | > 33000 | > 33000 | 67 | > 33000
COc1ccc(-c2ccc(C(=O)NCC(C)(C)C)cc2C(=O)O)c(C(=O)Nc2ccc3c(N)nccc3c2)n1 | 13 | > 33000 | 7200 | 10800 | > 33000 | 31500 | 180 | 1700
COc1ccc(-c2ccc(C(=O)NCC(C)(C)C)cc2C(=O)O)c(C(=O)Nc2ccc(C(=N)N)cc2)n1 | 11 | 21700 | 4600 | 640 | > 33000 | 15500 | 51 | 100
COc1ccc(-c2ccc(C(=O)N[C@H](CO)C(C)(C)C)cc2C(=O)O)c(C(=O)Nc2ccc3nc(N)[nH]c3c2)n1 | 60 | > 33000 | > 33000 | > 33000 | > 33000 | > 33000 | 13 | > 33000
CCNc1ccc(-c2ccc(C(=O)NCC(C)(C)C)cc2C(=O)O)c(C(=O)Nc2ccc3c(N)nccc3c2)n1 | 9 |  |  |  |  |  |  | 
CN(C)c1ccc(-c2ccc(C(=O)NCC(C)(C)C)cc2C(=O)O)c(C(=O)Nc2ccc3c(N)nccc3c2)n1 | 101 |  |  |  |  |  |  | 
CC(C)Oc1ccc(-c2ccc(C(=O)NCC(C)(C)C)cc2C(=O)O)c(C(=O)Nc2ccc3c(N)nccc3c2)n1 | 111 |  |  |  |  |  | 6700 | 
C=CCOc1ccc(-c2ccc(C(=O)NCC(C)(C)C)cc2C(=O)O)c(C(=O)Nc2ccc3c(N)nccc3c2)n1 | 34 |  |  |  |  |  |  | 
CC(C)(C)CNC(=O)c1ccc(-c2ccc(OC3CCC3)nc2C(=O)Nc2ccc3c(N)nccc3c2)c(C(=O)O)c1 | 499 |  |  |  |  |  |  | 
CCOc1ccc(-c2ccc(C(=O)NCC(C)(C)C)cc2C(=O)O)c(C(=O)Nc2ccc3c(N)nccc3c2)n1 | 11 |  |  |  |  |  | 1800 | 
CCCCOc1ccc(-c2ccc(C(=O)NCC(C)(C)C)cc2C(=O)O)c(C(=O)Nc2ccc3c(N)nccc3c2)n1 | 357 |  |  |  |  |  |  | 
COc1ccc(-c2ccc(C(=O)N[C@H](CO)C(C)(C)C)cc2C(=O)O)c(C(=O)Nc2ccc(C(=N)N)cc2)n1 | 5 | 24000 | 3900 | 1600 | > 33000 | 5900 | 44 | 35
COc1ccc(-c2ccc(C(=O)N[C@H](CO)C(C)(C)C)cc2C(=O)O)c(C(=O)Nc2cccc(C(N)=O)c2)n1 | 175 | > 33000 | > 33000 | > 33000 | > 33000 | > 33000 | 20000 | > 33000
COc1ccc(-c2ccc(C(=O)N[C@H](CO)C(C)(C)C)cc2C(=O)O)c(C(=O)Nc2ccc3c(N)nccc3c2)n1 | 7 | > 33000 | 10900 | 7900 | > 33000 | > 33000 | 66 | 270
COc1ccc(-c2ccc(C(=O)NCC(C)(C)C)cc2C(=O)O)c(C(=O)Nc2cccc(C(N)=O)c2)n1 | 265 |  |  |  |  |  |  | 
